Results pooled from the literature.
Each line is one published result; the experiments were not run side by side.
Target: Wee1-like protein kinase (WEE1, Homo sapiens, UniProt P30291)

SMILES | effect on | action | method | cells | concentration | measurement | result
CN1CC(Oc2cnc(C#N)cc2-c2ccn3nc(NC(=O)C4CC4)cc3c2)C1 | enzyme activity | inhibitor |  |  | 1 µM | inhibition | 2%
N#Cc1ccc(Nc2ccc3[nH]c(=O)[nH]c3c2)c(Cl)c1 | cell-free assay |  | competition with immobilised ligand |  | 1 µM | remaining binding | 87%
Cc1ccc(C(=O)NCc2ccsc2)cc1C#Cc1cn(C(C)C)c2ncnc(N)c12 | enzyme activity | inhibitor |  |  | 1 µM | activity vs control | 103%
O=c1nc(-c2ccccn2)sc2ccccc12 | binding |  | competition with immobilised ligand |  | 1 µM | remaining binding | 100%
Cc1ccc(NC(=O)c2ccc(CN3CCN(C)CC3)cc2)cc1Nc1nc(-c2cccnc2)cs1 | cell-free assay |  |  |  | 0.5 µM | remaining signal | 97%
O=C(Nc1cnn(-c2csc(C(=O)NC3COC3)c2)c1)Nc1c(F)cccc1Cl | enzyme activity | inhibitor |  |  | 5 µM | remaining activity | 85.2%
O=C1Nc2ccc(Cl)cc2C1=Cc1cc(Cl)c(O)c(Cl)c1 | cell-free assay |  |  |  | 0.5 µM | remaining signal | 79.1%
Cc1ccc(NC(=O)c2ccc(C)c(C(F)(F)F)c2)cc1C#Cc1nn(C2CCC(O)CC2)c2ncnc(N)c12 (stereo not shown) | cell-free assay |  |  |  | 10 µM | remaining signal | 95%
COc1cc2c(Nc3ccc(Br)cc3F)ncnc2cc1OCC1CCN(C)CC1 | cell-free assay |  |  |  | 0.5 µM | remaining signal | 95.1%
Cc1cc(NC(=O)c2cccc3cc(-c4cccc5[nH]nc(N)c45)ccc23)ccc1F | enzyme activity | inhibitor |  |  | 0.1 µM | activity vs control | 97%
CC1=C(C#N)[C@@H](c2ccc3[nH]nc(C)c3c2)C(C#N)=C(c2ccc(Cl)cc2)N1 | cell-free assay |  | competition with immobilised ligand |  | 1 µM | remaining binding | 100%
COc1cc2ncnc(Nc3ccc(F)c(Cl)c3)c2cc1OCCCN1CCOCC1 | cell-free assay |  |  |  | 0.5 µM | remaining signal | 93.8%
CCOCCn1cc(C(=O)Nc2ccc(-n3nc(-c4cccnc4)cc3C(F)(F)F)cn2)ccc1=O | cell-free assay |  | competition with immobilised ligand |  | 1 µM | remaining binding | 100%
CNc1cc(Oc2cc(C(=O)Nc3cc(N4CCN(C)CC4)cc(C(F)(F)F)c3)ccc2C)ncn1 | target engagement in cells | inhibitor | chemoproteomics | Huh-7 | 1 µM | inhibition | -10.9%
CC(C)(C)c1nc(-c2cccc(NS(=O)(=O)c3c(F)cccc3F)c2F)c(-c2ccnc(N)n2)s1 | enzyme activity | inhibitor | radiometric |  | 1 µM | remaining activity | 91%
Nc1cnc(N2CCc3cc(S(=O)(=O)Nc4c(F)cc(Cl)cc4F)cc(N4CCCC4=O)c32)nc1 | cell-free assay |  | competition with immobilised ligand |  | 1 µM | remaining binding | 72%
